Assay results: paper PMC3128676 (Angewandte Chemie (International ed. in English), 2011)
“Also recorded” adds a separate entry of the source.

How the values were obtained:
[1] = In vivo biodistribution and clearance in SD rats; design: species or system Sprague-Dawley (SD) rats; conditions: Rat, 4 h postinjection
How it was run: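 Sprague-Dawley male rats (250 to 300 g) received 40 pmol/g fluorophore in saline i.v. and were imaged with the FLARE system on surgically exposed organs. Excitation was 14 mW/cm2 of 745–779 nm light, with emission through an 800–848 nm bandpass and exposure held constant. CBR = (FL–BG)/BG was scored relative to abdominal wall. N = 5.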

[2] = In vivo biodistribution and clearance in CD-1 mice; conditions: for Uptake in intestine / Uptake in kidneys / Uptake in liver / CBR Bl (bladder) relative to abdominal wall / CBR He/Lu (heart/lungs) relative to abdominal wall / CBR In (intestine) relative to abdominal wall / CBR Li (liver) relative to abdominal wall / CBR Re (rectum) relative to abdominal wall / CBR Sk/Mu (skin/muscle) relative to abdominal wall / CBR Sp (spleen) relative to abdominal wall / Carcass (retention) / Eliminated (from the body into urine): 4 h postinjection; for β-phase blood half-life (t1/2β): CD-1 mice, 40 pmol/g i.v.; for CBR Bl (bladder) relative to abdominal wall / CBR He/Lu (heart/lungs) relative to abdominal wall / CBR In (intestine) relative to abdominal wall / CBR Li (liver) relative to abdominal wall / CBR Re (rectum) relative to abdominal wall / CBR Sk/Mu (skin/muscle) relative to abdominal wall / CBR Sp (spleen) relative to abdominal wall / Carcass (retention) / Eliminated (from the body into urine): Mouse; for half-life: blood; for half-life / tissue uptake at 4 h: 40 pmol/g; for Route of elimination (renal clearance), in words: mice, 4 h
How it was run: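 CD-1 male mice (25 to 30 g) received 40 pmol/g fluorophore in saline i.v. and were imaged with the FLARE system on surgically exposed organs. Excitation was 14 mW/cm2 of 745–779 nm-filtered light, with emission through an 800–848 nm bandpass and exposure and normalization held constant. ROI fluorescence and background gave CBR = (FL–BG)/BG, scored against abdominal wall. N = 5, mean ± S.D.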

[3] = Optical property measurements in 100% FBS at 37°C; assay type: physicochemical; conditions: for Stokes Shift / λem / λexc / ε (extinction coefficient) / Φ (fluorescence quantum yield): 100% FBS; for ε (extinction coefficient): 50 mM HEPES pH 7.4, 37°C; for Φ (fluorescence quantum yield): ICG in DMSO as standard
How it was run: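 Spectra were taken at 37°C in 100% FBS buffered with 50 mM HEPES, pH 7.4, on fiberoptic absorbance (200–1100 nm) and fluorescence (350–1000 nm) spectrometers. Excitation was a 770 nm laser diode set to 8 mW. […] Dyes available only as NHS ester were first hydrolysed to acid in 50 mM borate, pH 9.0, for 3 h.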

Stability in warm serum = assay type: in vitro ADME, bovine; conditions: 100% FBS, up to 4 h
serum proteins = assay type: in vitro ADME, bovine; conditions: 4 h incubation in 100% FBS
[4] = in dimethyl sulfoxide; cited from earlier work

Compound | CBR Bl (bladder) relative to abdominal wall [1] | CBR He/Lu (heart/lungs) relative to abdominal wall [1] | CBR In (intestine) relative to abdominal wall [1] | CBR Li (liver) relative to abdominal wall [1] | CBR Re (rectum) relative to abdominal wall [1] | CBR Sk/Mu (skin/muscle) relative to abdominal wall [1] | CBR Sp (spleen) relative to abdominal wall [1] | CBR Bl (bladder) relative to abdominal wall [2] | CBR He/Lu (heart/lungs) relative to abdominal wall [2] | CBR In (intestine) relative to abdominal wall [2] | CBR Li (liver) relative to abdominal wall [2] | CBR Re (rectum) relative to abdominal wall [2] | CBR Sk/Mu (skin/muscle) relative to abdominal wall [2] | CBR Sp (spleen) relative to abdominal wall [2] | Carcass (retention) [2] | Eliminated (from the body into urine) [2] | Stokes Shift [3] | λem [3] | λexc [3] | ε (extinction coefficient) [3] | also measured
CC1(C)C(=CC=C2CCCC(C=CC3=[N+](CCCCCC(=O)[O-])c4ccc(S(=O)(=O)[O-])cc4C3(C)C)=C2Oc2ccc(S(=O)(=O)[O-])cc2)N(CCCCS(=O)(=O)[O-])c2ccc(S(=O)(=O)[O-])cc21.[Na+].[Na+].[Na+].[Na+] [CW800, IRDye™800-CW carboxylic acid] | +++ (+++, > 5) | – (–, 0 to 1) | +++ (+++, > 5) | + (+, 1 to 2) | + (+, 1 to 2) | + (+, 1 to 2) | – (–, 0 to 1) | +++ (+++, > 5) | – (–, 0 to 1) | +++ (+++, > 5) | – (–, 0 to 1) | ++ (++, 2 to 5) | + (+, 1 to 2) | – (–, 0 to 1) | 52.4 ± 9.6 %ID | 44.0 ± 4.6 %ID | 14 nm | 800 nm | 786 nm | 237,000 M^-1cm^-1 | Uptake in intestine [2]: 28.5 ± 7.0 %ID/g; Uptake in kidneys [2]: 7.3 ± 1.3 %ID/g; Uptake in liver [2]: 11.4 ± 0.8 %ID/g; β-phase blood half-life (t1/2β) [2]: 18.5 min; Φ (fluorescence quantum yield) [3]: 14.2%; Decomposition (Stability in warm serum): 4.0%
CC1(C)C(/C=C/C=C/C=C/C=C2\N(CCCCS(=O)(=O)O)c3ccc4ccccc4c3C2(C)C)=[N+](CCCCS(=O)(=O)[O-])c2ccc3ccccc3c21 [ICG, indocyanine green] | – (–, 0 to 1) | – (–, 0 to 1) | +++ (+++, > 5) | ++ (++, 2 to 5) | + (+, 1 to 2) | – (–, 0 to 1) | – (–, 0 to 1) | – (–, 0 to 1) | – (–, 0 to 1) | +++ (+++, > 5) | ++ (++, 2 to 5) | + (+, 1 to 2) | – (–, 0 to 1) | – (–, 0 to 1) | 97.1 ± 9.4 %ID | 2.2 ± 0.9 %ID | 15 nm | 822 nm | 807 nm | 121,000 M^-1cm^-1 | Serum protein binding (HD shift by GFC) (serum proteins): significant HD shift; Φ (fluorescence quantum yield) of calibration standard [4]: 13%; half-life ([2]; male, CD-1, mouse, iv): 3.6 min; tissue uptake at 4 h ([2]; male, CD-1, mouse, intestine, intravenous): 62 ± 6.6 %ID/g; tissue uptake at 4 h ([2]; male, CD-1, mouse, kidneys, intravenous): 5.9 ± 1 %ID/g; tissue uptake at 4 h ([2]; male, CD-1, mouse, liver, intravenous): 27.1 ± 0.5 %ID/g; Route of elimination (renal clearance), in words [2]: undetectable in urine; half-life ([2]; mouse, intravenous): 2 to 5 min; Φ (fluorescence quantum yield) [3]: 9.3%; Decomposition (Stability in warm serum): 5.9%
CC1(C)C(/C=C/C2=C(Oc3ccc(CCC(=O)O)cc3)C(=C/C=C3/N(CCC[N+](C)(C)C)c4ccc(S(=O)(=O)O)cc4C3(C)C)/CCC2)=[N+](CCC[N+](C)(C)C)c2ccc(S(=O)(=O)O)cc21 [ZW800-1] | +++ (+++, > 5) | – (–, 0 to 1) | – (–, 0 to 1) | – (–, 0 to 1) | – (–, 0 to 1) | – (–, 0 to 1) | – (–, 0 to 1) | +++ (+++, > 5) | – (–, 0 to 1) | – (–, 0 to 1) | – (–, 0 to 1) | – (–, 0 to 1) | – (–, 0 to 1) | – (–, 0 to 1) | 12.4 ± 3.4 %ID | 86.0 ± 15.4 %ID | 16 nm | 788 nm | 772 nm | 249,000 M^-1cm^-1 | Serum protein binding (HD shift by GFC) (serum proteins): does not exhibit protein binding; also recorded: no serum protein binding; also recorded: did not adsorb to serum proteins; Carcass (retention) ([1]; not measured directly): 14.8 ± 6.5 %ID; Eliminated ([1]; not measured directly): 83.4 ± 15.9 %ID; Found in urine ([2]; 1 h post-injection): 51.3 ± 9.7 %ID; Uptake in intestine [2]: 0.7 ± 0.4 %ID/g; Uptake in kidneys [2]: 9.8 ± 2.2 %ID/g; Uptake in liver [2]: 0.9 ± 0.1 %ID/g; β-phase blood half-life (t1/2β) [2]: 15.1 min; Route of elimination (renal clearance), in words [2]: exclusively cleared by the kidneys; also recorded: mostly renally cleared; Φ (fluorescence quantum yield) [3]: 15.1%; Product of extinction coefficient and quantum yield in serum, relative to ICG ([3]; in serum): over 3 fold; Decomposition (Stability in warm serum): 5.5%
IRDye™800-RS carboxylic acid [RS800] | – (–, 0 to 1) | – (–, 0 to 1) | +++ (+++, > 5) | – (–, 0 to 1) | ++ (++, 2 to 5) | – (–, 0 to 1) | – (–, 0 to 1) | ++ (++, 2 to 5) | – (–, 0 to 1) | ++ (++, 2 to 5) | – (–, 0 to 1) | +++ (+++, > 5) | – (–, 0 to 1) | – (–, 0 to 1) | 79.0 ± 4.1 %ID | 15.5 ± 1.2 %ID | 16 nm | 800 nm | 784 nm | 240,000 M^-1cm^-1 | β-phase blood half-life (t1/2β) [2]: 11.2 min; Renal filtration / renal excretion ([2]; approximate, discussion statement): ≈ 20%; Φ (fluorescence quantum yield) [3]: 16.9%; Decomposition (Stability in warm serum): 4.4%
